Data published in ChEMBL document CHEMBL4480410, “Targeting the MKK7-JNK (Mitogen-Activated Protein Kinase Kinase 7-c-Jun N-Terminal Kinase) Pathway with Covalent Inhibitors” (J Med Chem, 2019).
In brackets after ≈: the same amount, converted by molar mass.

Key:
[1] = Inhibition of N-terminal His-tagged MKK7 beta1 S273D/T275D double mutant (unknown origin) expressed in insect cells using JNK1 K55M mutant as substrate by ADP-Glo assay; design: species or system Homo sapiens
Procedure, shortened: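 ADP-Glo luminescence run per supplier protocol. Kinase: MKK7 beta1 (aa 1-462, TEV-cleavable N-terminal His6 tag, S273D/T275D) expressed in Sf9 insect cells, used at 20 nM. Substrate: JNK1 K55M at 5 µM. Compound dispensed acoustically; read on plate reader.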

[2] = Apparent permeability across basolateral to apical side in human Caco2 cells at 5 uM after 2 hrs by transwell membrane based assay; type: ADME, cell-based, Caco-2; details: Caco-2
Procedure, shortened: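 10 mM DMSO stock diluted to 5 µM final in HBSS pH 7.4; 2 h at 37 °C, 5% CO2 on Caco-2 monolayers grown 21 days on transwell membranes.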

[3] = molecular target: Serine/threonine-protein kinase mTOR (Homo sapiens) (UniProt P42345); experiment: Inhibition of mTOR (unknown origin) at 1 uM by proQinase-based assay relative to control
[4] = Kinetic solubility of the compound in Hepes buffer at pH 7.4 after 90 mins; type: physicochemical; details: read-out: Kinetic_solubility
Procedure, shortened: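 Compound diluted from 10 mM DMSO stock to 500 µM final in 50 mM Hepes, pH 7.4, shaken 90 min at room temperature. Filtered through 0.2 µm PVDF, then OD scanned 250–500 nm in 10 nm steps. Solubility taken from AUC, normalized to a dilution in acetonitrile.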

[5] = in vitro; details: human, liver microsomes
[6] = molecular target: T1, Tyrosine-protein kinase JAK3 (Homo sapiens) (UniProt P52333); experiment: Inhibition of JAK3 (unknown origin) at 1 uM by proQinase-based assay relative to control
T1 sequence (whole entry): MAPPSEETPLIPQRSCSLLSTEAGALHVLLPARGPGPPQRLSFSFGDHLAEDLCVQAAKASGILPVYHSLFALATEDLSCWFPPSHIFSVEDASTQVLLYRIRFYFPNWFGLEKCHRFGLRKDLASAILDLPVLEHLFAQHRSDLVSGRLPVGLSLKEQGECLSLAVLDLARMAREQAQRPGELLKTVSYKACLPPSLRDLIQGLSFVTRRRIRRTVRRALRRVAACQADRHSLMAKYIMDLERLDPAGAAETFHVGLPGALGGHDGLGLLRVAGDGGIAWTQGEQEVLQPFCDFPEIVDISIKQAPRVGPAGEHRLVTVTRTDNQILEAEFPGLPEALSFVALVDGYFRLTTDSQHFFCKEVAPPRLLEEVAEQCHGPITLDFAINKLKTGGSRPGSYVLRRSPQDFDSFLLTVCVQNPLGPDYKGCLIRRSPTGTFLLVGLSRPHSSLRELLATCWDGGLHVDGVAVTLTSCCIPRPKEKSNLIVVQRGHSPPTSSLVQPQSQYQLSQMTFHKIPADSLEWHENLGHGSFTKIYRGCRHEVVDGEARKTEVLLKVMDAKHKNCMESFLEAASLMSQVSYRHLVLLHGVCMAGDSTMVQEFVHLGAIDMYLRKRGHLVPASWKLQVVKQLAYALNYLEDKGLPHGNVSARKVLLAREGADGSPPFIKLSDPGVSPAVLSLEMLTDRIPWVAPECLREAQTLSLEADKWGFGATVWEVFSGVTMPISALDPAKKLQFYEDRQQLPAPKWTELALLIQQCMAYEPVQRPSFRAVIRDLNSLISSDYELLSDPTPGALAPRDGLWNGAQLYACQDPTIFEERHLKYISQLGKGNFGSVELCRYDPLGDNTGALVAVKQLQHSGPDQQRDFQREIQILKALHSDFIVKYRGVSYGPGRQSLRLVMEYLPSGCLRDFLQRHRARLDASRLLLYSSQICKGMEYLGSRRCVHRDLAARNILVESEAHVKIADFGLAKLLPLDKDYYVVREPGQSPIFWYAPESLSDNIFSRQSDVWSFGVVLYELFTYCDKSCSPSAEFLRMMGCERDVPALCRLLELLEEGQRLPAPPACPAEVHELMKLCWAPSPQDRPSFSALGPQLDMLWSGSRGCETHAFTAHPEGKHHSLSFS

[7] = Apparent permeability across apical to basolateral side in MDCK2-MDR1 cells at 10 uM after 2 hrs by transwell membrane based assay; type: ADME, cell-based, Canis lupus familiaris; details: dog, MDCK-MDR1
Procedure, shortened: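 Compound at 10 µM in HBSS added to apical or basolateral side of MDCKII-MDR1 monolayer, 2 h at 37 °C. Both sides quantified by LC-MS/MS; Papp A–B or B–A from receiver concentration and volume, time, membrane area and initial donor concentration.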

[8] = molecular target: T2, Tyrosine-protein kinase ITK/TSK (Homo sapiens) (UniProt Q08881); experiment: Inhibition of ITK (unknown origin) at 1 uM by proQinase-based assay relative to control
T2 sequence (whole entry): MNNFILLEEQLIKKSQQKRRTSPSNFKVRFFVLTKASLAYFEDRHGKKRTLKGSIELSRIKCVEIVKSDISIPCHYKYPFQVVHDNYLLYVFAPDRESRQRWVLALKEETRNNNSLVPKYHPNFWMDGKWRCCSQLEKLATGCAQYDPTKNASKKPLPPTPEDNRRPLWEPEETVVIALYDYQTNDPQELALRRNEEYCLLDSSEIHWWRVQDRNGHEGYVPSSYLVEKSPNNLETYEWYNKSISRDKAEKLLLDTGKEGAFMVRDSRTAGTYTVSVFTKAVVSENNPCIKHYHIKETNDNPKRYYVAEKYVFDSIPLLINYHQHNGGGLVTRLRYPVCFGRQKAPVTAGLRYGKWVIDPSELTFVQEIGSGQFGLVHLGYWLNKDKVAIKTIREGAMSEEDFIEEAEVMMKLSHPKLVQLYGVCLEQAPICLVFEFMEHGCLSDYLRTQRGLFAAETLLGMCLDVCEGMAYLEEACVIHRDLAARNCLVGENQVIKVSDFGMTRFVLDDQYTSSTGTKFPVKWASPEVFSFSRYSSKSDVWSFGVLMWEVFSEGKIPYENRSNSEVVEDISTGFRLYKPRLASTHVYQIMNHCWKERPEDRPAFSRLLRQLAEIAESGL

[9] = molecular target: Tyrosine-protein kinase BTK (Homo sapiens) (UniProt Q06187); experiment: Inhibition of BTK (unknown origin) at 1 uM by proQinase-based assay relative to control
Sequence of Tyrosine-protein kinase BTK (Homo sapiens) (Q06187 whole entry): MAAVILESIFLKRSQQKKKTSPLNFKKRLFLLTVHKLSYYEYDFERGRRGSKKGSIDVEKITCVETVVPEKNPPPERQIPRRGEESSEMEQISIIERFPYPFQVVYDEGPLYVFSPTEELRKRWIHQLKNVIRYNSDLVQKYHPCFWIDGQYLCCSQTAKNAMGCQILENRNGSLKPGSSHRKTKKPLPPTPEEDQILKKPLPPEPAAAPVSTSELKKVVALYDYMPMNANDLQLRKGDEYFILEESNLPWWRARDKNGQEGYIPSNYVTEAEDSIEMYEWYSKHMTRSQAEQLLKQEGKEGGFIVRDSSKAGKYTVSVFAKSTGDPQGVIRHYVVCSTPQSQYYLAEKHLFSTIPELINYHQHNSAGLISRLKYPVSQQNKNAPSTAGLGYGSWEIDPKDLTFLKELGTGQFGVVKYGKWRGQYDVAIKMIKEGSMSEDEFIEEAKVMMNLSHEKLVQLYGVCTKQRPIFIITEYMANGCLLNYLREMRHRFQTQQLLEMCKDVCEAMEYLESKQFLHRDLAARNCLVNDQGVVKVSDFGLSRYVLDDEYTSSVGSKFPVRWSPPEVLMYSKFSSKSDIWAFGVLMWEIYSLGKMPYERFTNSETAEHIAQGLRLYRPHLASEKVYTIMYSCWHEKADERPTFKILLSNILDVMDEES

[10] = in vitro; details: mouse, liver microsomes

`C=CC(=O)N1CCC[C@@H](n2nc(-c3cn(-c4ccc(C(C)=O)cc4)nn3)c3c(N)ncnc32)C1` showed an IC50 [1] of 10 nM, a Papp B→A at 2 h, 5 µM [2] of 13 ×10⁻⁶ cm/s and an inhibition [3] greater than 50%. For the same molecule, the solubility kinetic at 1.5 h [4] was 8 µM (≈ 3.66 µg/mL), the microsomal CLint at 1 h, 3 µM [5] was 154 µL/min/mg and the inhibition [6] was greater than 50%. For the same molecule, the Papp A→B at 2 h, 10 µM [7] was 9 ×10⁻⁶ cm/s, the inhibition [8] was greater than 50% and the inhibition [9] was greater than 50%. The microsomal CLint at 1 h, 3 µM [10] was 124 µL/min/mg.
